Active and inactive are the calls of the source. The calls are words filed in the database; no cut-off is given here.
What was measured:
[1] = tested on: A549; assay: Cell cycle arrest in human A549 cells assessed as accumulation at S phase at 1.6 uM treated 32 hrs post mimosine addition measured after 18 hrs in presence of fresh medium by propidium iodide staining based flow cytometry (reference value: 23%); format: functional
[2] = biological target: T1, Cytochrome P450 1A2 (Homo sapiens, UniProt P05177); assay: Inhibition of recombinant human CYP1A2 expressed in baker's yeast-derived microsomes using 3-cyano-7-ethoxycoumarin as substrate by fluorescence assay; format: ADME
T1 sequence (P05177 whole entry): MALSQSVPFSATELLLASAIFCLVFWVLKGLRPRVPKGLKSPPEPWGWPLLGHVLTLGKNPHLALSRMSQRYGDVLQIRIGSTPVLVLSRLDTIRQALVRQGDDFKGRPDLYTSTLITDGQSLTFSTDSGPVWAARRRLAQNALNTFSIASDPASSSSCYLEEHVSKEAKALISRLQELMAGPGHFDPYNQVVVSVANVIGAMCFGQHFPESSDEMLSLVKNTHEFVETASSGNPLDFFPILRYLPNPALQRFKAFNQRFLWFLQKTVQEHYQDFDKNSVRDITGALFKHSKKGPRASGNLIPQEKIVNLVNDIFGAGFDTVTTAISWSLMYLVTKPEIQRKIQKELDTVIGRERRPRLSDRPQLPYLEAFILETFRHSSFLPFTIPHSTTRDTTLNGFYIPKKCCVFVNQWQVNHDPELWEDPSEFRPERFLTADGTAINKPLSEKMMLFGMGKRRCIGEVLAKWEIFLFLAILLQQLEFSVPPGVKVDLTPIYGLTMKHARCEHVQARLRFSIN

[3] = tested on: A549; assay: Up regulation of cyclin-B1 expression in human A549 cells at 0.8 to 1.6 uM measured after 18 hrs by Western blot analysis; format: functional, cell-based
[4] = tested on: A549; assay: Cell cycle arrest in human A549 cells assessed as accumulation at G2/M phase at 0.8 uM treated 32 hrs post mimosine addition measured after 18 hrs in presence of fresh medium by propidium iodide staining based flow cytometry (reference value: 14%); format: functional
[5] = tested on: A549; assay: Cell cycle arrest in human A549 cells assessed as accumulation at G0/G1 phase at 0.8 uM treated 32 hrs post mimosine addition measured after 18 hrs in presence of fresh medium by propidium iodide staining based flow cytometry (reference value: 58%); format: functional
[6] = tested on: MDA-MB-468; assay: Cell cycle arrest in human MDA-MB-468 cells assessed as accumulation at sub-G1 phase at 10.85 uM measured after 18 hrs by propidium iodide staining based flow cytometry relative to control; format: functional
[7] = biological target: Tubulin (Sus scrofa) (UniProt P02554+P02550); assay: Inhibition of porcine tubulin polymerization incubated for 1 min by fluorescence based assay; format: protein assay
How it was run: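 Compounds added from 10x stocks in duplicate and warmed at 37°C ≤1 min. Ice-cold tubulin pre-mix then added. Fluorescent reporter read at ex 360/em 460 nm for 60 min. Paclitaxel served as enhancer control, CaCl2 as inhibitor control.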

[8] = tested on: A549; assay: Cell cycle arrest in human A549 cells assessed as accumulation at G2/M phase at 1.6 uM measured after 18 hrs by propidium iodide staining based flow cytometry (reference value: 18%); format: functional
[9] = tested on: Calu-1; assay: Cell cycle arrest in human Calu1 cells assessed as accumulation at G0/G1 phase at 0.9 uM treated 18 hrs post serum-starvation measured after 18 hrs in presence of fresh medium containing FBS by propidium iodide staining based flow cytometry (reference value: 69.2%); format: functional
[10] = tested on: A549; assay: Cell cycle arrest in human A549 cells assessed as accumulation at G0/G1 phase at 1.6 uM measured after 18 hrs by propidium iodide staining based flow cytometry (reference value: 58%); format: functional
[11] = biological target: CDK9/cyclin T1 (Homo sapiens, UniProt P50750); assay: Inhibition of N-terminal GST-HIS6 fusion protein tagged human full length CDK9 (M1 to F372 residues)/N-terminal HIS6-fused human Cyclin-T1 (M1 to K726 residues) expressed in Sf9 cells using RBCTF as substrate measured after 1 hr by ADP-glo luminescence assay
[12] = tested on: A549; assay: cells; conditions: Homo sapiens, A549, 72 h
[13] = tested on: A549; assay: Cell cycle arrest in human A549 cells assessed as accumulation at G2/M phase at 1.6 uM treated 32 hrs post mimosine addition measured after 18 hrs in presence of fresh medium by propidium iodide staining based flow cytometry (reference value: 14%); format: functional
[14] = tested on: A549; assay: Cell cycle arrest in human A549 cells assessed as accumulation at G2/M phase at 0.8 uM measured after 18 hrs by propidium iodide staining based flow cytometry (reference value: 18%); format: functional
[15] = tested on: A549; assay: Cell cycle arrest in human A549 cells assessed as ratio of G1 to S phase at 0.8 uM treated 32 hrs post mimosine addition measured after 18 hrs in presence of fresh medium by propidium iodide staining based flow cytometry (reference value: 2.5); format: functional
[16] = biological target: Cyclin-dependent kinase 4/cyclin D1 (Homo sapiens) (UniProt P11802+P24385); assay: Inhibition of CDK4/cyclin D1 in human T47D cells assessed as reduction in phosphorylation of pRb at Ser795 residues at 0.75 to 1.5 uM measured after 18 hrs by Western blot analysis; format: cell-based
How it was run: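 T47D cells left untreated or treated 18 h at 0.75 or 1.5 µM. Western blots probed with phospho-specific pRb antibodies (Ser780, Ser795, Ser807/811) and a total-pRb antibody; HRP-conjugated secondary for detection.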

[17] = biological target: T2, Cytochrome P450 1A1 (Homo sapiens, UniProt P04798); assay: Inhibition of recombinant human CYP1A1 expressed in baker's yeast-derived microsomes using 7-ethoxyresorufin as substrate by fluorescence assay; format: ADME
T2 sequence (P04798 whole entry): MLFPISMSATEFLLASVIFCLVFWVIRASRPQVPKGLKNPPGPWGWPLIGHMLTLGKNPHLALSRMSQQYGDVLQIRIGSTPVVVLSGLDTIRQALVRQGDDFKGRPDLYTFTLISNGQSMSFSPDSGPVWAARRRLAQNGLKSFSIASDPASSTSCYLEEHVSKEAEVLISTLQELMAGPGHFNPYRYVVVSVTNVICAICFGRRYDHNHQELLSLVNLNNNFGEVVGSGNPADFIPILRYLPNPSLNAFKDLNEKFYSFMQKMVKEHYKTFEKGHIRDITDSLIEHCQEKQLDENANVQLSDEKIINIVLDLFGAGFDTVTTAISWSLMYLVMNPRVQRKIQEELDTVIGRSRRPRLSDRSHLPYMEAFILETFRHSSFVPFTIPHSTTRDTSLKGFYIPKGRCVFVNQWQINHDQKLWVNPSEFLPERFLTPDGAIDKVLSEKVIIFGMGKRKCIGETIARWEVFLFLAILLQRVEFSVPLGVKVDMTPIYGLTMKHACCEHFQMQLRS

[18] = biological target: Cyclin-dependent kinase 1/cyclin B1 (Homo sapiens, UniProt P06493); assay: Inhibition of recombinant human N-terminal GST/His6-tagged CDK1 (M1 to M297 residues)/CyclinB1 (M1 to V433 residues) expressed in Sf9 insect cells using RBCTF as substrate measured after 1 hr by ADP-glo luminescence assay
[19] = tested on: A549; assay: Cell cycle arrest in human A549 cells assessed as accumulation at S phase at 0.8 uM measured after 18 hrs by propidium iodide staining based flow cytometry (reference value: 21%); format: functional

IC50 [2]: > 5 µM
inhibition [7]: Dose-dependent effect
IC50 [11]: > 100 µM
EC50 [12]: 0.8 µM
inhibition [16]: Active
IC50 [17]: > 5 µM
IC50 [18]: > 50 µM
SMILES: O=C(COc1ccc(-c2nc3ccccc3c(=O)[nH]2)cc1)Nc1cccc(Cl)c1
Activity [1]: 18%
Activity [3]: inactive
Activity [4]: 35%
Activity [5]: 36%
Activity [6]: 0%
Activity [8]: 70%
Activity [9]: 75%
Activity [10]: 12%
Activity [13]: 68%
Activity [14]: 28%
Ratio [15]: 1.07
Activity [19]: 10%
